The test system of assay [1] is SK-OV-3. Description: Cytotoxicity against human SKOV3 cells in hypoxic condition after 4 hrs by sulforhodamine B assay. In kind it is functional, cell-based. Conditions: SK-OV-3, 4 h. In outline:
(§1)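 Log-phase monolayers exposed to drug for 4 h under aerobic (20% O2) or anoxic (<20 ppm O2) conditions, then sulforhodamine B staining 5 days later. IC50 interpolated as concentration lowering cell density to 50% of same-plate controls. HCR = IC50(oxic)/IC50(hypoxic), mean of intraexperiment ratios. A549 P450R line is a stable transfectant with 9-fold higher cytochrome c reduction rate than parent.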
For orientation: The SRB assay estimates cell density from bound dye.

For assay [2], the system named is HT-29. Description: Cytotoxicity against human HT-29 cells in hypoxic condition after 4 hrs by sulforhodamine B assay. Conditions: HT-29, 4 h. In kind it is functional, cell-based. Put shortly: as §1
Assay [3] concerns HT-29. Description: Hypoxic cytotoxicity ratio, IC50 for human HT-29 cells in oxic condition to IC50 for human HT-29 cells in hypoxic condition. In kind it is functional. Put shortly:
as §1

The test system of assay [4] is SK-OV-3. Description: Hypoxic cytotoxicity ratio, IC50 for human SKOV3 cells in oxic condition to IC50 for human SKOV3 cells in hypoxic condition. The assay is classed as functional. Put shortly: as §1
Assay [5] deals with SK-OV-3. Description: Cytotoxicity against human SKOV3 cells in oxic condition after 4 hrs by sulforhodamine B assay. The assay is classed as functional, cell-based. The settings on record: SK-OV-3, 4 h. Put shortly:
as §1

In assay [6] the test system is HT-29. Description: Cytotoxicity against human HT-29 cells in oxic condition after 4 hrs by sulforhodamine B assay. Conditions: HT-29, 4 h. In kind it is functional, cell-based. In outline:
as §1

This note sets out measurements from ChEMBL document CHEMBL1156136, “Hypoxia-activated prodrugs: substituent effects on the properties of nitro seco-1,2,9,9a-tetrahydrocyclopropa[c]benz[e]indol-4-one (nitroCBI) prodrugs of DNA minor groove alkylating agents” (J Med Chem, 2009).

As a reminder, the IC50 is the midpoint of a concentration-inhibition curve. A lower IC50 goes with higher potency.

Regarding `COC(=O)c1ccc2c3c(cc([N+](=O)[O-])c2c1)N(C(=O)c1cc2cc(OC)c(OC)c(OC)c2[nH]1)CC3CCl` (stereo unspecified), the IC50 with SK-OV-3 [1] stood at 0.51 nM; in the assay with HT-29 [2], 0.81 nM; with SK-OV-3 [5], 1100 nM; in the assay on HT-29 [6], 1900 nM. Also, the “Ratio IC50” value with HT-29 [3] stood at 3.2; with SK-OV-3 [4], 4.
In the case of `COc1cc2cc(C(=O)N3CC(CCl)c4c3cc([N+](=O)[O-])c3cc(C(N)=O)ccc43)[nH]c2c(OC)c1OC` (stereo unspecified), the 50% inhibitory concentration (IC50) in the assay on SK-OV-3 [1] is 1.6 nM; in the assay on HT-29 [2], 3.6 nM; with SK-OV-3 [5], 5800 nM; in the assay on HT-29 [6], 7900 nM. Besides, the “Ratio IC50” value in the assay with HT-29 [3] is 2.8; with SK-OV-3 [4], 6.1.
As to `COc1cc2cc(C(=O)N3CC(CCl)c4c3cc(N)c3ccccc43)[nH]c2c(OC)c1OC` (stereo unspecified), the 50% inhibitory concentration (IC50) in the assay on SK-OV-3 [1] worked out at 1.7 nM; in the assay on HT-29 [2], 2.5 nM; with SK-OV-3 [5], 1300 nM; with HT-29 [6], 860 nM. Moreover, the “Ratio IC50” value with HT-29 [3] worked out at 0.76; in the assay with SK-OV-3 [4] it was 1.
In the case of `CC(=O)c1ccc2c3c(cc(N)c2c1)N(C(=O)c1cc2cc(OCCN(C)C)ccc2[nH]1)CC3CCl` (stereo unspecified), the IC50 with SK-OV-3 [1] is 8.2 nM; in the assay on HT-29 [2], 5.6 nM; in the assay on SK-OV-3 [5], 11000 nM; in the assay with HT-29 [6], 7600 nM. For the same compound, the “Ratio IC50” value is recorded as 1.5 with HT-29 [3] and 1.4 with SK-OV-3 [4].
For the compound `CN(C)CCOc1ccc2[nH]c(C(=O)N3CC(CCl)c4c3cc([N+](=O)[O-])c3cc([N+](=O)[O-])ccc43)cc2c1` (stereo unspecified), the concentration for half-maximal inhibition (IC50) in the assay with SK-OV-3 [1] came to 0.12 nM; with HT-29 [2] it was 0.093 nM; with SK-OV-3 [5] it was 1100 nM; with HT-29 [6], 890 nM. Further, the “Ratio IC50” value was 9.6 in the assay with HT-29 [3] and 9.3 in the assay with SK-OV-3 [4].
As for `CN(C)CCOc1ccc2[nH]c(C(=O)N3CC(CCl)c4c3cc(N)c3cc(S(C)(=O)=O)ccc43)cc2c1` (stereo unspecified), the IC50 was 8.2 nM in the assay on SK-OV-3 [1], 7.3 nM in the assay with HT-29 [2], 14000 nM in the assay with SK-OV-3 [5] and 11000 nM in the assay on HT-29 [6]. Also, the “Ratio IC50” value in the assay on HT-29 [3] worked out at 1.6; in the assay with SK-OV-3 [4], 1.7.
For the compound `CN(C)CCOc1ccc2[nH]c(C(=O)N3CC(CCl)c4c3cc([N+](=O)[O-])c3c([N+](=O)[O-])cccc43)cc2c1` (stereo unspecified), the IC50 in the assay on SK-OV-3 [1] was determined as 1.4 nM; in the assay on HT-29 [2] it was 1.3 nM; with SK-OV-3 [5] it was 4100 nM; in the assay on HT-29 [6], 2800 nM. Also, the “Ratio IC50” value with HT-29 [3] stood at 2.2; in the assay on SK-OV-3 [4] it was 2.9.
For the compound `COc1cc2cc(C(=O)N3CC(CCl)c4c3cc(N)c3cc(S(N)(=O)=O)ccc43)[nH]c2c(OC)c1OC` (stereo unspecified), the IC50 in the assay with SK-OV-3 [1] amounted to 33 nM; with HT-29 [2], 91 nM; in the assay with SK-OV-3 [5], 41000 nM; in the assay on HT-29 [6] it was 86000 nM. The entries for the “Ratio IC50” value in the assay with HT-29 [3] and in the assay with SK-OV-3 [4] were 1.1 and 1.3, respectively.
Take `CN(C)CCOc1ccc2[nH]c(C(=O)N3CC(CCl)c4c3cc([N+](=O)[O-])c3c(S(N)(=O)=O)cccc43)cc2c1` (stereo unspecified): the 50% inhibitory concentration (IC50) in the assay with SK-OV-3 [1] turned out to be 800 nM; with HT-29 [2] it was 1200 nM; in the assay on SK-OV-3 [5] it was 3700 nM; in the assay with HT-29 [6], 2700 nM. Besides, the results for the “Ratio IC50” value in the assay with HT-29 [3] and in the assay on SK-OV-3 [4] were 2.3 and 4.6, respectively.
In the case of `COc1cc2cc(C(=O)N3CC(CCl)c4c3cc([N+](=O)[O-])c3ccc(S(N)(=O)=O)cc43)[nH]c2c(OC)c1OC` (stereo unspecified), the IC50 worked out at 4.9 nM in the assay with SK-OV-3 [1], 14 nM in the assay with HT-29 [2], 12000 nM in the assay with SK-OV-3 [5] and 24000 nM with HT-29 [6]. The “Ratio IC50” value in the assay with HT-29 [3] was found to be 1.9; in the assay with SK-OV-3 [4] it was 2.6.
With `COc1cc2cc(C(=O)N3CC(CCl)c4c3cc([N+](=O)[O-])c3ccc(S(C)(=O)=O)cc43)[nH]c2c(OC)c1OC` (stereo unspecified), the IC50 in the assay on SK-OV-3 [1] was determined as 3.9 nM; with HT-29 [2] it was 7.2 nM; in the assay with SK-OV-3 [5], 11000 nM; with HT-29 [6] it was 14000 nM. Moreover, the “Ratio IC50” value in the assay on HT-29 [3] turned out to be 2.5; in the assay with SK-OV-3 [4] it was 4.2.
For `COc1cc2cc(C(=O)N3CC(CCl)c4c3cc([N+](=O)[O-])c3cc([N+](=O)[O-])ccc43)[nH]c2c(OC)c1OC` (stereo unspecified), the 50% inhibitory concentration (IC50) in the assay on SK-OV-3 [1] was 240 nM; with HT-29 [2] it was 1300 nM; in the assay on SK-OV-3 [5] it was 16000 nM; in the assay on HT-29 [6], 14000 nM. For the same compound, the “Ratio IC50” value in the assay with HT-29 [3] is on record as 12; with SK-OV-3 [4] it was 70.
`COc1cc2cc(C(=O)N3CC(CCl)c4c3cc(N)c3cc(C(N)=O)ccc43)[nH]c2c(OC)c1OC` (stereo unspecified): the half-inhibitory concentration (IC50) in the assay with SK-OV-3 [1] turned out to be 27 nM; in the assay on HT-29 [2], 28 nM; with SK-OV-3 [5] it was 34000 nM; with HT-29 [6], 59000 nM. Further, the “Ratio IC50” value came to 2.3 with HT-29 [3] and 1.2 with SK-OV-3 [4].
On to `CN(C)CCOc1ccc2[nH]c(C(=O)N3CC(CCl)c4c3cc([N+](=O)[O-])c3ccc(C#N)cc43)cc2c1` (stereo unspecified), for which the IC50 is 880 nM in the assay on SK-OV-3 [1], 1200 nM in the assay with HT-29 [2], 1200 nM in the assay with SK-OV-3 [5] and 1400 nM in the assay on HT-29 [6]. The “Ratio IC50” value in the assay with HT-29 [3] came to 1.4; in the assay on SK-OV-3 [4] it was 1.5.
For the compound `COc1cc2cc(C(=O)N3CC(CCl)c4c3cc([N+](=O)[O-])c3ccccc43)[nH]c2c(OC)c1OC` (stereo unspecified), the IC50 in the assay with SK-OV-3 [1] came to 1.7 nM; with HT-29 [2], 1.6 nM; in the assay with SK-OV-3 [5], 4200 nM; with HT-29 [6], 3400 nM. Also, the “Ratio IC50” value in the assay on HT-29 [3] was determined as 2.5; with SK-OV-3 [4], 2.8.
For the compound `CN(C)CCOc1ccc2[nH]c(C(=O)N3CC(CCl)c4c3cc(N)c3ccc(S(C)(=O)=O)cc43)cc2c1` (stereo unspecified), the IC50 was 12 nM in the assay with SK-OV-3 [1], 16 nM in the assay on HT-29 [2], 18000 nM with SK-OV-3 [5] and 29000 nM in the assay on HT-29 [6]. The “Ratio IC50” value was determined as 1.9 in the assay with HT-29 [3] and 1.5 in the assay with SK-OV-3 [4].
